Measured values from ChEMBL document CHEMBL1151908, “Towards calixarene-based prodrugs: Drug release and antibacterial behaviour of a water-soluble nalidixic acid/calix[4]arene ester adduct” (Bioorg Med Chem Lett, 2009).
Converted amounts (≈) assume the structure as drawn. The source made the active and inactive calls. No cut-off for these calls is given here.

Key:
Staphylococcus aureus [1] = test: Antibacterial activity against Staphylococcus aureus ATCC 29213 after 18 to 24 hrs by CA-SFM and NCCLS-based broth microdilution method; type: functional
Method in brief: (§1)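 MIC determined in liquid phase by broth microdilution in U-bottom 96-well plates. Bacteria were grown in Mueller-Hinton broth or agar, and isolate purity was checked at each test by colony morphology and Gram stain. The final inoculum was 1×10^5 CFU/mL, with a series of drug concentrations added. Plates were incubated 18–24 h at 35 °C, and growth was read by absorbance at 540 nm. MIC is expressed in µmol/L and µg/mL.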

Pseudomonas aeruginosa [2] = test: Antibacterial activity against Pseudomonas aeruginosa ATCC 27853 after 18 to 24 hrs by CA-SFM and NCCLS-based broth microdilution method; type: functional; method in brief: as §1
Enterococcus faecalis [3] = test: Antibacterial activity against Enterococcus faecalis ATCC 29212 after 18 to 24 hrs by CA-SFM and NCCLS-based broth microdilution method; type: functional; method in brief: as §1
Staphylococcus aureus [4] = test: Antibacterial activity against Staphylococcus aureus ATCC 25923 after 18 to 24 hrs by CA-SFM and NCCLS-based broth microdilution method; type: functional; method in brief: as §1
Escherichia coli [5] = test: Antibacterial activity against Escherichia coli ATCC 25922 after 18 to 24 hrs by CA-SFM and NCCLS-based broth microdilution method; type: functional; method in brief: as §1
Pseudomonas aeruginosa [6] = test: Antibacterial activity against Pseudomonas aeruginosa ATCC 27853 at < 256 ug/mL after 18 to 24 hrs by CA-SFM and NCCLS-based broth microdilution method; type: functional, organism-based
Staphylococcus aureus [7] = test: Antibacterial activity against Staphylococcus aureus ATCC 25923 at < 256 ug/mL after 18 to 24 hrs by CA-SFM and NCCLS-based broth microdilution method; type: functional, organism-based
Staphylococcus aureus [8] = test: Antibacterial activity against Staphylococcus aureus ATCC 29213 at < 256 ug/mL after 18 to 24 hrs by CA-SFM and NCCLS-based broth microdilution method; type: functional, organism-based
Escherichia coli [9] = test: Antibacterial activity against Escherichia coli ATCC 25922 at < 256 ug/mL after 18 to 24 hrs by CA-SFM and NCCLS-based broth microdilution method; type: functional, organism-based
Enterococcus faecalis [10] = test: Antibacterial activity against Enterococcus faecalis ATCC 29212 at < 256 ug/mL after 18 to 24 hrs by CA-SFM and NCCLS-based broth microdilution method; type: functional, organism-based

## CCn1cc(C(=O)OCCCOc2c3cc(CCN)cc2Cc2cc(CCN)cc(c2O)Cc2cc(CCN)cc(c2O)Cc2cc(CCN)cc(c2O)C3)c(=O)c2ccc(C)nc21
Staphylococcus aureus [1]
  MIC: 50 µM (≈ 43.5 µg/mL)
Pseudomonas aeruginosa [2]
  MIC: 100 µM (≈ 86.9 µg/mL)
Enterococcus faecalis [3]
  MIC: 100 µM (≈ 86.9 µg/mL)
Staphylococcus aureus [4]
  MIC: 50 µM (≈ 43.5 µg/mL)
Escherichia coli [5]
  MIC: 25 µM (≈ 21.7 µg/mL)

## CCn1cc(C(=O)O)c(=O)c2ccc(C)nc21 [NALIDIXIC ACID]
Staphylococcus aureus [1]
  MIC: 200 µM (≈ 46.4 µg/mL)
Pseudomonas aeruginosa [2]
  MIC: 200 µM (≈ 46.4 µg/mL)
Enterococcus faecalis [3]
  MIC: 200 µM (≈ 46.4 µg/mL)
Staphylococcus aureus [4]
  MIC: 200 µM (≈ 46.4 µg/mL)
Escherichia coli [5]
  MIC: 100 µM (≈ 23.2 µg/mL)

## O=C([O-])C(F)(F)F.[Na+]
Pseudomonas aeruginosa [6]
  Activity: inactive
Staphylococcus aureus [7]
  Activity: inactive
Staphylococcus aureus [8]
  Activity: inactive
Escherichia coli [9]
  Activity: inactive
Enterococcus faecalis [10]
  Activity: inactive

## NCCc1cc2c(O)c(c1)Cc1cc(CCN)cc(c1O)Cc1cc(CCN)cc(c1OCCCO)Cc1cc(CCN)cc(c1O)C2
Staphylococcus aureus [1]
  MIC: 220 µM (≈ 144 µg/mL)
Pseudomonas aeruginosa [2]
  MIC: 220 µM (≈ 144 µg/mL)
Enterococcus faecalis [3]
  MIC: > 220 µM
Staphylococcus aureus [4]
  MIC: 220 µM (≈ 144 µg/mL)
Escherichia coli [5]
  MIC: 110 µM (≈ 72 µg/mL)
